Results from ChEMBL document CHEMBL1799956, “Convergent synthesis and biological evaluation of 2-amino-4-(3',4',5'-trimethoxyphenyl)-5-aryl thiazoles as microtubule targeting agents” (J Med Chem, 2011).
Active and inactive are the calls of the source. The calls are words filed in the database; no cut-off is given here.

Columns and labels:
[1] = test system: A549; assay: Antiproliferative activity against human A549 cells assessed as growth inhibition after 72 hrs by MTT assay; assay type: functional, cell-based; conditions: A549, 72 h
[2] = test system: HeLa; assay: Antiproliferative activity against human HeLa cells assessed as growth inhibition after 72 hrs by MTT assay; assay type: functional, cell-based
[3] = test system: Jurkat; assay: Antiproliferative activity against human Jurkat cells assessed as growth inhibition after 72 hrs by MTT assay; assay type: functional, cell-based
[4] = test system: K562; assay: Antiproliferative activity against human K562 cells assessed as growth inhibition after 72 hrs by MTT assay; assay type: functional, cell-based; conditions: K562, 72 h
[5] = test system: MCF7; assay: Antiproliferative activity against human MCF7 cells assessed as growth inhibition after 72 hrs by MTT assay; assay type: functional, cell-based; conditions: MCF7, 72 h
[6] = test system: CCRF-CEM; assay: Antiproliferative activity against human CEM cells assessed as growth inhibition after 72 hrs by MTT assay; assay type: functional, cell-based
[7] = target: T1, Tubulin (Homo sapiens) (UniProt P68371+Q9H4B7+P0DPH7+P68366+Q13509+Q71U36+P04350+Q3ZCM7+P07437+P68363+Q9BQE3+Q6PEY2+Q13885+Q9BVA1+Q9BUF5); assay: Induction of microtubule disassembly with spherical morphology in human HeLa cells at 10 nM after 48 hrs using DAPI-staining by fluorescence microscopy; assay type: cell-based
Outline: (§1)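 HeLa cells were exposed to 10 or 100 nM compound for 24 or 48 h, then fixed. Microtubules were stained with FITC-conjugated anti-β-tubulin antibody and imaged by confocal/fluorescence microscopy at 60× magnification.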

[8] = target: T1, Tubulin (Homo sapiens); assay: Induction of microtubule disassembly in human HeLa cells assessed as complete loss of microtubules at 100 nM after 48 hrs using DAPI-staining by fluorescence microscopy; assay type: cell-based; outline: as §1
[9] = test system: HeLa; assay: Induction of morphological changes in human HeLa cells assessed as appearance of giant interphase with multiple nuclei of different sizes at 10 nM after 24 hrs using phalloidintetramethylrhodamine B isothiocyanate staining by microscopy; assay type: functional, cell-based
Outline: (§2)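 HeLa cells were incubated with compound for 24 h. F-actin was stained with a phalloidin–tetramethylrhodamine B isothiocyanate conjugate and nuclei were counterstained with DAPI. Cells were then examined by fluorescence microscopy.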

[10] = test system: HeLa; assay: Induction of morphological changes in human HeLa cells assessed as appearance of giant interphase with multiple nuclei of different sizes at 100 nM after 24 hrs using phalloidintetramethylrhodamine B isothiocyanate staining by microscopy; assay type: functional, cell-based; outline: as §2
[11] = test system: HeLa; assay: Cell cycle arrest in human HeLa cells assessed as decrease of cell population at G1 phase at 1 to 100 nM after 24 hrs using propidium iodide staining by flow cytometry; assay type: functional, cell-based
[12] = test system: Jurkat; assay: Cell cycle arrest in human Jurkat cells assessed as increase of cell population at G2/M phase at 1 to 100 nM after 48 hrs using propidium iodide staining by flow cytometry; assay type: functional, cell-based
[13] = test system: HeLa; assay: Induction of apoptosis in human HeLa cells assessed as increase in mitochondrial ROS production at 100 nM after 48 hrs using hydroethidine staining by flow cytometry; assay type: functional, cell-based
[14] = test system: HeLa; assay: Induction of apoptosis in human HeLa cells assessed as increase in mitochondrial ROS production at 100 nM after 48 hrs using H2DCFDA staining by flow cytometry; assay type: functional, cell-based
[15] = test system: HeLa; assay: Induction of apoptosis in human HeLa cells assessed as no change in mitochondrial potential at 100 nM after 48 hrs using JC-1 staining by flow cytometry; assay type: functional, cell-based
[16] = test system: HeLa; assay: Induction of apoptosis in human HeLa cells assessed as decrease in Bcl2 expression at […] after 24 hrs by Western blot analysis; assay type: functional, cell-based
Outline: (§3)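 Treated HeLa whole-cell lysates separated by SDS-PAGE and immunoblotted for PARP cleavage, Bcl-2, Bax, pro-caspase-9 and pro-caspase-2.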

[17] = test system: HeLa; assay: Induction of apoptosis in human HeLa cells assessed as decrease in Bax expression at […] after 24 hrs by Western blot analysis; assay type: functional, cell-based; outline: as §3
[18] = test system: HeLa; assay: Induction of apoptosis in human HeLa cells assessed as decrease in Bax expression at […] after 48 hrs by Western blot analysis; assay type: functional, cell-based; outline: as §3
[19] = test system: HeLa; assay: Induction of apoptosis in human HeLa cells assessed activation of caspase 9 at […] after 24 hrs by Western blot analysis; assay type: functional, cell-based; outline: as §3
[20] = test system: HeLa; assay: Induction of apoptosis in human HeLa cells assessed as DNA condensation at 100 uM after 24 to 48 hrs using Giemsa's staining by microscopic analysis; assay type: functional, cell-based
Outline: (§4)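 HeLa treated 48 h, Giemsa stained and examined by light microscopy at 60× magnification.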

[21] = test system: HeLa; assay: Induction of apoptosis in human HeLa cells assessed as abnormal mitotic figures at 100 uM after 24 to 48 hrs using Giemsa's staining by microscopic analysis; assay type: functional, cell-based; outline: as §4
[22] = test system: HeLa; assay: Induction of apoptosis in human HeLa cells assessed as multinucleation at 100 uM after 24 to 48 hrs using Giemsa's staining by microscopic analysis; assay type: functional, cell-based
Outline: (§5)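 Giemsa staining, then light-microscope examination of cell morphology. HeLa and Jurkat cells were exposed to compound for 24 and 48 h. Magnification 60×.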

[23] = test system: HeLa; assay: Induction of apoptosis in human HeLa cells assessed as formation of large cells at 10 uM after 24 to 48 hrs using Giemsa's staining by microscopic analysis; assay type: functional, cell-based; outline: as §4
[24] = test system: Jurkat; assay: Induction of apoptosis in human Jurkat cells assessed as DNA condensation at 100 uM after 24 to 48 hrs using Giemsa's staining by microscopic analysis; assay type: functional, cell-based; outline: as §5
[25] = test system: Jurkat; assay: Induction of apoptosis in human Jurkat cells assessed as abnormal mitotic figures at 10 uM after 24 to 48 hrs using Giemsa's staining by microscopic analysis; assay type: functional, cell-based; outline: as §5
[26] = test system: Jurkat; assay: Induction of apoptosis in human Jurkat cells assessed as abnormal mitotic figures at 100 uM after 24 to 48 hrs using Giemsa's staining by microscopic analysis; assay type: functional, cell-based; outline: as §5
[27] = test system: Jurkat; assay: Induction of apoptosis in human Jurkat cells assessed as formation of large cells at 10 uM after 24 to 48 hrs using Giemsa's staining by microscopic analysis; assay type: functional, cell-based; outline: as §5
[28] = test system: Jurkat; assay: Induction of apoptosis in human Jurkat cells assessed as formation of large cells at 100 uM after 24 to 48 hrs using Giemsa's staining by microscopic analysis; assay type: functional, cell-based; outline: as §5
[29] = test system: Jurkat; assay: Induction of apoptosis in human Jurkat cells assessed as formation of large cytoplasmic vacuoles at 10 uM after 24 to 48 hrs using Giemsa's staining by microscopic analysis; assay type: functional, cell-based; outline: as §5
[30] = test system: HeLa; assay: Induction of apoptosis in human HeLa cells assessed as increase in phospho-gammaH2AX expression at […] after 24 hrs by Western blot analysis; assay type: functional, cell-based
Outline: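 HeLa treated for 24 or 48 h; whole-cell lysates run on SDS-PAGE and blotted for phospho-γH2AX (Ser139).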

[31] = test system: HeLa; assay: Induction of apoptosis in human HeLa cells assessed as reduction in p53 expression at […] after 24 hrs by Western blot analysis; assay type: functional, cell-based
Outline: (§6)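 Western blot of HeLa whole-cell lysates, separated by SDS-PAGE and probed with antibodies to p-γH2AX Ser139, p53 and p21waf/cip1. Cells were treated at the indicated concentrations for 24 or 48 h.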

[32] = test system: HeLa; assay: Induction of apoptosis in human HeLa cells assessed as reduction in p21 expression at […] after 48 hrs by Western blot analysis; assay type: functional, cell-based; outline: as §6
[33] = test system: HeLa; assay: Induction of apoptosis in human HeLa cells assessed as reduction in p21 expression at 10 to 100 nM after 24 hrs by Western blot analysis

IC50 [1]: 0.09 nM
IC50 [2]: 0.03 nM
IC50 [3]: 0.14 nM
IC50 [4]: 0.07 nM
IC50 [5]: 44 nM
IC50 [6]: 0.9 nM
Activity [7]: Active
Activity [8]: Active
SMILES: CCOc1ccc(-c2sc(N)nc2-c2cc(OC)c(OC)c(OC)c2)cc1
Activity [9]: Active
Activity [10]: Active
Activity [11]: Active
Activity [12]: Active
Activity [13]: Active
Activity [14]: Active
Activity [15]: inactive
Activity [16]: inactive
Activity [17]: inactive
Activity [18]: Active
Activity [19]: inactive
Activity [20]: Active
Activity [21]: Active
Activity [22]: Active
Activity [23]: Active
Activity [24]: Active
Activity [25]: Active
Activity [26]: Active
Activity [27]: Active
Activity [28]: Active
Activity [29]: Active
Activity [30]: Active
Activity [31]: inactive
Activity [32]: Active
Activity [33]: Active
